# Source: ChEMBL document CHEMBL4665913, “Discovery of CA-4948, an Orally Bioavailable IRAK4 Inhibitor for Treatment of Hematologic Malignancies” (ACS Med Chem Lett, 2020)
# What was measured:
# [1] = Metabolic stability in human liver microsomes assessed as parent compound remaining at 1 uM measured upto 60 mins in presence of NADPH by LC-MS/MS analysis; type: ADME, Microsome; conditions: read-out: Stabilty
# [2] = Metabolic stability in rat liver microsomes assessed as parent compound remaining at 1 uM measured upto 60 mins in presence of NADPH by LC-MS/MS analysis; type: ADME, Microsome; conditions: read-out: Stabilty
# in vitro = conditions: human, Caco-2
# [3] = Metabolic stability in mouse liver microsomes assessed as parent compound remaining at 1 uM measured upto 60 mins in presence of NADPH by LC-MS/MS analysis; type: ADME, Microsome; conditions: read-out: Stabilty
# [4] = Initial plasma concentration in CD1 mouse at 3 mg/kg, iv by LC-MS/MS analysis; type: ADME, organism-based
# [5] = Tmax in dog at 10 mg/kg, po measured up to 24 hrs by LC-MS/MS analysis; type: ADME, organism-based, Canis lupus familiaris; conditions: in vivo
# [6] = Oral bioavailability in CD1 mouse at 10 mg/kg measured up to 24 hrs by LC-MS/MS analysis; type: ADME, organism-based; conditions: in vivo
# [7] = Half life in dog at 1 mg/kg, iv measured up to 24 hrs by LC-MS/MS analysis; type: ADME, organism-based, Canis lupus familiaris; conditions: in vivo
# [8] = Drug concentration in human OCI-LY3 cells xenografted SCID Beige mouse plasma at 200 mg/kg, po administered via gavage for 14 days and measured at 2 hrs post last dose by LC-MS/MS analysis; type: ADME, organism-based; conditions: time 14 day
# Method in brief: (§1)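 Xenograft-bearing mice (OCI-Ly3) were given oral doses of 25, 50, 100 or 200 mg/kg once daily. Plasma and tumor were collected 2 h after the final dose on day 15. Results are reported as mean plasma concentration (ng/mL) and mean tumor concentration (ng/g) for each dose group.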
# [9] = Drug concentration in human OCI-LY3 cells xenografted SCID Beige mouse plasma at 100 mg/kg, po administered via gavage for 14 days and measured at 2 hrs post last dose by LC-MS/MS analysis; type: ADME, organism-based; conditions: time 14 day; method in brief: as §1
# [10] = Drug concentration in human OCI-LY3 cells xenografted SCID Beige mouse plasma at 25 mg/kg, po administered via gavage for 14 days and measured at 2 hrs post last dose by LC-MS/MS analysis; type: ADME, organism-based; conditions: time 14 day; method in brief: as §1
# [11] = Drug concentration in human OCI-LY3 cells xenografted SCID Beige mouse tumor at 50 mg/kg, po administered via gavage for 14 days and measured at 2 hrs post last dose by LC-MS/MS analysis; type: ADME, organism-based, Neoplasm; conditions: time 14 day, read-out: Ct; method in brief: as §1
# [12] = Volume of distribution in dog at 1 mg/kg, iv measured up to 24 hrs by LC-MS/MS analysis; type: ADME, organism-based, Canis lupus familiaris; conditions: in vivo
# [13] = Fraction unbound in human OCI-LY3 cells xenografted SCID Beige mouse plasma at 200 mg/kg, po after 24 hrs by equilibrium dialysis method; type: ADME, organism-based; conditions: in vivo
# Method in brief: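 Mouse plasma protein binding is the mean of 2 determinations. It was applied to the plasma exposures at 12 and 24 h in the OCI-Ly3 PK/PD study to estimate unbound plasma levels.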
# [14] = Oral bioavailability in Wistar rat at 10 mg/kg measured up to 24 hrs by LC-MS/MS analysis; type: ADME, organism-based; conditions: in vivo
# [15] = Half life in Wistar rat at 3 mg/kg, iv measured up to 24 hrs by LC-MS/MS analysis; type: ADME, organism-based; conditions: in vivo
# [16] = Drug concentration in human OCI-LY3 cells xenografted SCID Beige mouse tumor at 200 mg/kg, po administered via gavage for 14 days and measured at 2 hrs post last dose by LC-MS/MS analysis; type: ADME, organism-based, Neoplasm; conditions: time 14 day, read-out: Ct; method in brief: as §1
# [17] = Cmax in CD1 mouse at 10 mg/kg, po measured up to 24 hrs by LC-MS/MS analysis; type: ADME, organism-based; set-up: route oral, dose 10 mg/kg, time <=24; conditions: in vivo
# [18] = Clearance in dog at 1 mg/kg, iv measured up to 24 hrs by LC-MS/MS analysis; type: ADME, organism-based, Canis lupus familiaris; conditions: in vivo
# [19] = Initial plasma concentration in dog at 1 mg/kg, iv by LC-MS/MS analysis; type: ADME, organism-based, Canis lupus familiaris
# [20] = AUC (0 to t) in Wistar rat at 10 mg/kg, po measured up to 24 hrs by LC-MS/MS analysis; type: ADME, organism-based; set-up: route oral, dose 10 mg/kg, time <=24; conditions: in vivo
# [21] = Cmax in Wistar rat at 10 mg/kg, po measured up to 24 hrs by LC-MS/MS analysis; type: ADME, organism-based; set-up: route oral, dose 10 mg/kg, time <=24; conditions: in vivo
# [22] = AUC (0 to t) in dog at 10 mg/kg, po measured up to 24 hrs by LC-MS/MS analysis; type: ADME, organism-based, Canis lupus familiaris; set-up: route oral, dose 10 mg/kg, time <=24; conditions: in vivo
# [23] = Cmax in dog at 10 mg/kg, po measured up to 24 hrs by LC-MS/MS analysis; type: ADME, organism-based, Canis lupus familiaris; set-up: route oral, dose 10 mg/kg, time <=24; conditions: in vivo
# [24] = Oral bioavailability in dog at 10 mg/kg measured up to 24 hrs by LC-MS/MS analysis; type: ADME, organism-based, Canis lupus familiaris; conditions: in vivo
# [25] = Half life in CD1 mouse at 3 mg/kg, iv measured up to 24 hrs by LC-MS/MS analysis; type: ADME, organism-based; conditions: in vivo
# [26] = AUC (0 to t) in CD-1 mouse at 3 mg/kg, iv measured up to 24 hrs by LC-MS/MS analysis; type: ADME, organism-based; set-up: route intravenous, dose 3 mg/kg, time <=24; conditions: in vivo
# [27] = Tmax in CD1 mouse at 10 mg/kg, po measured up to 24 hrs by LC-MS/MS analysis; type: ADME, organism-based; conditions: in vivo
# [28] = Clearance in CD1 mouse at 3 mg/kg, iv measured up to 24 hrs by LC-MS/MS analysis; type: ADME, organism-based; conditions: in vivo
# [29] = AUC (0 to t) in CD-1 mouse at 10 mg/kg, po measured up to 24 hrs by LC-MS/MS analysis; type: ADME, organism-based; set-up: route oral, dose 10 mg/kg, time <=24; conditions: in vivo
# [30] = AUC (0 to t) in Wistar rat at 3 mg/kg, iv measured up to 24 hrs by LC-MS/MS analysis; type: ADME, organism-based; set-up: route intravenous, dose 3 mg/kg, time <=24; conditions: in vivo
# [31] = Drug concentration in human OCI-LY3 cells xenografted SCID Beige mouse tumor at 25 mg/kg, po administered via gavage for 14 days and measured at 2 hrs post last dose by LC-MS/MS analysis; type: ADME, organism-based, Neoplasm; conditions: time 14 day, read-out: Ct; method in brief: as §1
# [32] = Drug concentration in human OCI-LY3 cells xenografted SCID Beige mouse plasma at 50 mg/kg, po administered via gavage for 14 days and measured at 2 hrs post last dose by LC-MS/MS analysis; type: ADME, organism-based; conditions: time 14 day; method in brief: as §1
# [33] = Tmax in Wistar rat at 10 mg/kg, po measured up to 24 hrs by LC-MS/MS analysis; type: ADME, organism-based; conditions: in vivo
# [34] = Volume of distribution in Wistar rat at 3 mg/kg, iv measured up to 24 hrs by LC-MS/MS analysis; type: ADME, organism-based; conditions: in vivo
# [35] = Initial plasma concentration in Wistar rat at 3 mg/kg, iv by LC-MS/MS analysis; type: ADME, organism-based
# [36] = Clearance in Wistar rat at 3 mg/kg, iv measured up to 24 hrs by LC-MS/MS analysis; type: ADME, organism-based; conditions: in vivo
# [37] = AUC (0 to t) in dog at 1 mg/kg, iv measured up to 24 hrs by LC-MS/MS analysis; type: ADME, organism-based, Canis lupus familiaris; set-up: route intravenous, dose 1 mg/kg, time <=24; conditions: in vivo
# [38] = Drug concentration in human OCI-LY3 cells xenografted SCID Beige mouse tumor at 100 mg/kg, po administered via gavage for 14 days and measured at 2 hrs post last dose by LC-MS/MS analysis; type: ADME, organism-based, Neoplasm; conditions: time 14 day, read-out: Ct; method in brief: as §1
# [39] = Volume of distribution in CD1 mouse at 3 mg/kg, iv measured up to 24 hrs by LC-MS/MS analysis; type: ADME, organism-based; conditions: in vivo
smiles,measurement,setting,value
CCC1(O)CCCN(c2nc3nc(N4CCOCC4)oc3cc2NC(=O)c2coc(-c3ccnc(C)c3)n2)C1 (stereo not drawn),"remaining at 1 h, 1 µM",[1],> 95%
same,"remaining at 1 h, 1 µM",[2],> 95%
same,"Papp A→B at 2 h, 10 µM",in vitro,8.5 ×10⁻⁶ cm/s
same,"remaining at 1 h, 1 µM",[3],91%
Nc1ccc(-c2cccc(C(=O)Nc3ccc4nc(N5CCOCC5)oc4c3)n2)cn1,"Papp A→B at 2 h, 10 µM",in vitro,21.4 ×10⁻⁶ cm/s
Cc1cc(-c2nc(C(=O)Nc3cc4oc(N5CCOCC5)nc4nc3N3CC[C@@H](O)C3)co2)ccn1 [EMAVUSERTIB],C0,[4],7480 ng/mL
same,Tmax,[5],1.17 h
same,bioavailability,[6],71%
same,half-life,[7],2.6 h
same,concentration at 336 h,[8],39100 ng/mL
same,concentration at 336 h,[9],23300 ng/mL
same,concentration at 336 h,[10],5080 ng/mL
same,concentration at 336 h,[11],8290 ng/g
same,Vd,[12],0.5 L/kg
same,Cp(f),[13],49.3 ng/mL
same,"remaining at 1 h, 1 µM",[1],> 95%
same,bioavailability,[14],46%
same,t1/2,[15],5.3 h
same,concentration at 336 h,[16],37000 ng/g
same,Cmax,[17],6620 ng/mL
same,clearance,[18],3.1 mL/min/kg
same,C0,[19],1960 ng/mL
same,AUC(0-t) at 24 h,[20],171000 ng·h/mL
same,Cmax,[21],22100 ng/mL
same,AUC(0-t) at 24 h,[22],86500 ng·h/mL
same,"remaining at 1 h, 1 µM",[2],> 95%
same,Cmax,[23],12800 ng/mL
same,bioavailability,[24],100%
same,half-life,[25],2.6 h
same,AUC(0-t) at 24 h,[26],5270 ng·h/mL
same,Tmax,[27],0.5 h
same,clearance,[28],9.27 mL/min/kg
same,AUC(0-t) at 24 h,[29],12500 ng·h/mL
same,AUC(0-t) at 24 h,[30],112000 ng·h/mL
same,concentration at 336 h,[31],2670 ng/g
same,concentration at 336 h,[32],11600 ng/mL
same,Tmax,[33],1.2 h
same,Vd,[34],2 L/kg
same,C0,[35],27700 ng/mL
same,"Papp A→B at 2 h, 10 µM",in vitro,8.9 ×10⁻⁶ cm/s
same,CL,[36],0.4 mL/min/kg
same,AUC(0-t) at 24 h,[37],6060 ng·h/mL
same,concentration at 336 h,[38],17900 ng/g
same,Vd,[39],0.661 L/kg
same,"remaining at 1 h, 1 µM",[3],> 95%
O=C(Nc1cc2oc(N3CCOCC3)nc2nc1C1CC1)c1coc(N2CC[C@H](O)C2)n1,"remaining at 1 h, 1 µM",[1],90%
same,"remaining at 1 h, 1 µM",[2],> 95%
same,"Papp A→B at 2 h, 10 µM",in vitro,21 ×10⁻⁶ cm/s
same,"remaining at 1 h, 1 µM",[3],> 95%
Cc1cc(-c2nc(C(=O)Nc3cc4oc(N5CCOCC5)nc4nc3N3CC[C@@H](F)C3)co2)ccn1,"remaining at 1 h, 1 µM",[1],95%
same,"remaining at 1 h, 1 µM",[2],95%
same,"Papp A→B at 2 h, 10 µM",in vitro,54.2 ×10⁻⁶ cm/s
same,"remaining at 1 h, 1 µM",[3],88%
